Screening data (PubChem)
MC4R antagonist = blocks human MC4R cAMP signaling. P32245. MC4R-expressing cells, MTII-stimulated cAMP, LANCE TR-FRET. inhibition, % at 6.5 µM. hit rate 0.48% among 360,000. AID 540295;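 active = inhibition above its plate's cutoff, the mean of tested wells on that plate plus 3 SD, cut at about 29% in these data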;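 note: 0% = Melanotan II alone and 100% = Melanotan II plus saturating MCL0020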
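Assay system: human MC4R-expressing U2OS cells; reagent: Melanotan II stimulation of cells; dosing: 6.5 µM single dose; timing: compound 30 min, challenge 1 h, detection 1 h; signal: TR-FRET cAMP assay; replicates: one well per compound, no replicates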
T cell HTS = T cell immune modulation candidate | response (vesicle binding), % at 7 µM | hit rate 0.068% among 330,000 | AID 2052 | 2C CD8+ T cell-vesicle binding, flow cytometry; stronger effect = lower value;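 active = response, share of CD8 T cells binding vesicles, and their 90th percentile fluorescence all below set limits, cut at about 80% in these data, passing the limit was not always enough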;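 note: values below 100% mean blocked vesicle binding to the CD8+ T cells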
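Read-out – percent CD8+ FL2 mean versus row control · System – murine 2C transgenic CD8+ T lymphocytes · Times – 1.5 h cell–vesicle binding at 37 °C, then 20 min icy labelling · Control set – naked vesicles low, QL9 vesicles with vehicle high · Detection – cytometric PE anti-B7-1 and Alexa647 anti-CD8 signals after 1% paraformaldehyde fixation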
Exocytosis inh = blocks lytic granule exocytosis; TALL-104 LAMP-1 surface exposure, flow cytometry; cells stimulated with thapsigargin and PMA; inhibition, % at 10 µM; hit rate 0.66% among 360,000;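 active = inhibition above about 55%, limit read from the data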
EP2 modulator = modulates human prostaglandin E2 receptor EP2 signaling. induction, % at 25 µM. AID 940. hit rate 0.83% among 260,000. P43116. EP2-expressing cells, cAMP HTRF FRET, PGE2 co-stimulation;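 active = compounds whose cAMP rise, as percent of the full-agonist control response, exceeds 60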;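 note: rat C6 glioma line stably carrying human EP2 under a CMV promoter; the protocol text gives 20 µM as final concentration; 100% = response of wells given 1 µM PGE2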
Target sequence (P43116 whole entry, looked up): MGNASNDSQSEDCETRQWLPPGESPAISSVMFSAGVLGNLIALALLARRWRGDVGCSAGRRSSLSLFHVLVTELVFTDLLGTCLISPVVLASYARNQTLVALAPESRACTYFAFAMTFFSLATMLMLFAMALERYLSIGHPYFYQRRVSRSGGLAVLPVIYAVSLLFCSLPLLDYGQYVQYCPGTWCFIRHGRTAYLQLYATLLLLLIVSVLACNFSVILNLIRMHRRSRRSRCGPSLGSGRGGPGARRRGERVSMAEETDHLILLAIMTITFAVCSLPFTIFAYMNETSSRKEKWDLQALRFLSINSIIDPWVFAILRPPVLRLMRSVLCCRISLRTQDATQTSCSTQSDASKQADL
PGE2 EP2 inh = EP2 receptor (human) inhibition; P43116; C6 glioma cells expressing human EP2, cAMP TR-FRET; cells stimulated with saturating PGE2; inhibition, % at 25 µM; hit rate 0.52% among 260,000; AID 1422;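 active = percent inhibition above 40 after rounding to a whole number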;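 note: rat C6 glioma host cells with rolipram phosphodiesterase inhibitor present; the protocol text gives 20 µM as final concentration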
MC4R ag barr = agonists of human melanocortin 4 receptor (MC4R) beta-arrestin. P32245. U2OS MC4R beta-arrestin complementation, luminescence; percent of melanotan II response, DMSO zero. activation, % at 8.9 µM. hit rate 0.98% among 360,000;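 active = activation above a per-plate cutoff, the mean activation of sample wells on that plate plus 3 SD, cut at about 8% in these data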
Active calls of the source: *. An excerpt weighted towards active compounds, which were near 2.6% of everything screened.

COc1ccc(CN2CCN(C(C)C)C(CCO)C2)cc1Cn1cccn1 (configuration not stated) was read as MC4R antagonist -4, T cell HTS 231, Exocytosis inh -10, EP2 modulator -16, PGE2 EP2 inh 1 and MC4R ag barr -2.
Screening O=C(C1CCCO1)N1CCC(O)(c2cccnc2)CC1 (configuration not stated) returned EP2 modulator 0 and PGE2 EP2 inh 5.
CCOc1cccc(-c2nn(-c3ccccc3)cc2/C=C(/C#N)C(=O)NCCCn2ccnc2)c1 was read as MC4R antagonist 1, T cell HTS 197, Exocytosis inh 68*, EP2 modulator 19, PGE2 EP2 inh 10 and MC4R ag barr 6.
`Cc1ccc(N=CC=C2OC(C)(C)C(C)(C)O2)c(C)c1` gave MC4R antagonist 13, T cell HTS 290, Exocytosis inh -9, EP2 modulator -19, PGE2 EP2 inh 10 and MC4R ag barr 0.
For S=c1[nH]c(-c2ccccc2)cn1/N=C/c1ccccc1Br the results were MC4R antagonist 5, T cell HTS 257, Exocytosis inh 4, EP2 modulator -24, PGE2 EP2 inh 7 and MC4R ag barr -3.
COc1ccc(-c2csc(NC(=O)c3ncoc3-c3cccs3)n2)cc1OC was read as EP2 modulator -33.
For O=C(N/N=C/c1cccc(Oc2ccccc2)c1)c1ccc(O)cc1O the results were MC4R antagonist 2, T cell HTS 426, Exocytosis inh 5 and MC4R ag barr 3.
Screening Cc1[nH]nc(N=CC2=C(O)CC(c3ccco3)CC2=O)c1-c1ccc(Cl)cc1 (configuration not stated) returned MC4R antagonist 5, T cell HTS 248, Exocytosis inh 98*, EP2 modulator 6, PGE2 EP2 inh 6 and MC4R ag barr -1.
Screening COc1ccccc1NS(=O)(=O)c1ccc(O)c(C(=O)OCC(=O)Nc2ccccc2F)c1 returned MC4R antagonist 0, T cell HTS 544, Exocytosis inh -2, EP2 modulator -4, PGE2 EP2 inh 10 and MC4R ag barr -4.
Screening CN(C)c1nc(=NCc2cccs2)ss1 returned MC4R antagonist -10, Exocytosis inh 65* and MC4R ag barr -3.
For COc1cccc(Cn2c(-c3nonc3N)nc3ccccc32)c1 the results were MC4R antagonist -22, T cell HTS 126, Exocytosis inh 4, EP2 modulator 64*, PGE2 EP2 inh 3 and MC4R ag barr 1.
`COc1ccc(NC(=O)NC2CCCCCCC2)cc1` gave MC4R antagonist 9, T cell HTS 69*, Exocytosis inh 0 and MC4R ag barr -2.
Screening COc1cc(OC)c(NS(=O)(=O)c2c(C)[nH]c(=O)[nH]c2=O)cc1Cl returned MC4R antagonist 0, T cell HTS 180, Exocytosis inh -8 and MC4R ag barr -1.
Screening O=c1[nH]nc(Cc2ccc(-c3ccccc3Cl)o2)c2ccccc12 returned MC4R antagonist -2, T cell HTS 262, Exocytosis inh 3, EP2 modulator 41, PGE2 EP2 inh 8 and MC4R ag barr 8.9*.
`CCCc1c(C(=O)N/N=C/c2ccc(OC)c(OCc3ccccc3)c2)nnn1-c1nonc1N` gave MC4R antagonist 19, T cell HTS 393, Exocytosis inh 0 and MC4R ag barr -3.
CCOC(=O)C1(CCOc2ccccc2)CCN(Cc2cccc(OCCO)c2)CC1 was read as MC4R antagonist -4, T cell HTS 354, Exocytosis inh 37 and MC4R ag barr -1.
`CCOc1cc(S(=O)(=O)NCc2ccco2)c(OCC)cc1-n1cnnn1` gave MC4R antagonist 16, T cell HTS 596, Exocytosis inh 3, EP2 modulator -5, PGE2 EP2 inh 6 and MC4R ag barr -1.
`COc1ccc(Cc2ccc3[nH]c(=O)cc(C)c3c2)cc1S(=O)(=O)O` gave EP2 modulator 20 and PGE2 EP2 inh 40*.
CCN[C@H]1C[C@H](C)S(=O)(=O)c2sc(S(N)(=O)=O)cc21 was read as MC4R antagonist 4, T cell HTS 726, Exocytosis inh 6 and MC4R ag barr -1.
CCOC(=O)[C@H]1[C@H]2COc3ccc(Cl)cc3[C@@H]2N2C(=O)CN(Cc3ccc(Cl)cc3)C(=O)[C@@]12C was read as MC4R antagonist 5, T cell HTS 275, Exocytosis inh 0 and MC4R ag barr -1.
